Bridge positions count the residues as written; N and C are the ends. Square brackets hold non-standard residues; d marks the D form. Peptide text beside a SMILES is read from it. * marks the point of attachment. X1 = CC[C@H](C)CCCCC(=O)*; Dab = NCC[C@H](N)C(=O)O
Experiments:
[1] = type: in vivo, human
How it was run: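 Elderly ICU patients without prior renal failure, AKI, RRT or ECMO received iv test compound for more than 3 days. AKI was a creatinine rise of more than 50% from baseline. Trough and peak plasma levels were measured by HPLC-MS/MS after at least six doses. AUCss,24h and Css,avg were derived with first-order elimination equations. ROC analysis gave sensitivity and specificity for AKI prediction.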

[2] = multicenter study; cited from earlier work
[3] = ROC curve analysis, critically ill elderly patients, 28 AKI vs 30 non-AKI

Question: Which results are given for `CC[C@H](C)CCCCC(=O)N[C@@H](CCN)C(=O)N[C@H](C(=O)N[C@@H](CCN)C(=O)N[C@H]1CCNC(=O)[C@H]([C@@H](C)O)NC(=O)[C@H](CCN)NC(=O)[C@H](CCN)NC(=O)[C@H](CC(C)C)NC(=O)[C@@H](Cc2ccccc2)NC(=O)[C@H](CCN)NC1=O)[C@@H](C)O` [polymyxin B] (X1-[Dab]T[Dab][Dab][Dab][dF]L[Dab][Dab]T; lactam 4-C)?
Answer: area under the ROC curve of Css,avg for prediction of PB-AKI ([1]; 95% CI 0.579-0.847): 0.713; area under the ROC curve of Cmin for prediction of PB-AKI ([1]; 95% CI 0.661-0.910): 0.786; cutoff value for Cmin for predicting AKI [1, 3]: 2940 ng/mL; cutoff value for Css,avg for predicting AKI [1, 3]: 4140 ng/mL; sensitivity of Cmin cutoff for prediction of PB-AKI ([1]; cutoff 2.94 mg/L): 78.57%; specificity of Cmin cutoff for prediction of PB-AKI ([1]; cutoff 2.94 mg/L): 80.00%; sensitivity of Css,avg cutoff for prediction of PB-AKI ([1]; cutoff 4.14 mg/L): 82.14; specificity of Css,avg cutoff for prediction of PB-AKI ([1]; cutoff 4.14 mg/L): 53.33%; mortality rate of patients with PB-associated AKI higher than that of patients without AKI [2]: 17%

Source: publication PMC11831629 (The Journal of International Medical Research, 2025)
